Results as given in ChEMBL document CHEMBL2407075, “Sulphonamido-quinoxalines: search for anticancer agent” (Eur J Med Chem, 2013).

Columns and labels:
Format in all cases: functional
[1] = test system: DU-145; experiment: Growth inhibition of human DU145 cells assessed as cell growth at 10^-4 M after 48 hrs by sulforhodamine B assay; conditions: DU-145, 48 h, read-out: Activity
Outline: (§1)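 Five-dose NCI-60 run (0.01, 0.1, 1, 10 and 100 µM, as 10-fold dilutions from a DMSO stock made at 400× the top final level). Cells were grown in RPMI 1640 with 5% FBS and 2 mM glutamine and plated for 24 h. They were then exposed for 48 h at 37 °C and 5% CO2. TCA fixation was followed by SRB staining with A515 read-out. Percent growth was taken relative to time-zero and control plates.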

[2] = test system: PC-3; experiment: Growth inhibition of human PC3 cells assessed as cell growth at 10^-4 M after 48 hrs by sulforhodamine B assay; conditions: PC-3, 48 h, read-out: Activity
[3] = test system: MDA-MB-435; experiment: Growth inhibition of human MDA-MB-435 cells assessed as cell growth at 10^-4 M after 48 hrs by sulforhodamine B assay; conditions: MDA-MB-435, 48 h, read-out: Activity
[4] = test system: HCT-116; experiment: Growth inhibition of human HCT116 cells assessed as cell growth at 10^-4 M after 48 hrs by sulforhodamine B assay; conditions: HCT-116, 48 h, read-out: Activity
Outline: (§2)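 Five-dose screen at NCI. Cells in RPMI 1640 with 5% FBS and 2 mM L-glutamine, seeded at 5000–40,000 cells/well and grown 24 h at 37 °C, 5% CO2 before dosing, with time-zero plates TCA-fixed. Drug diluted from DMSO stock to 0.01, 0.1, 1, 10 and 100 µM final, 48 h. Cells fixed with cold TCA (10% final), stained with 0.4% SRB and read at 515 nm. Percent growth from Tz, control and test absorbances; GI50, TGI and LC50 from dose-response curves.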

[5] = test system: K562; experiment: Growth inhibition of human K562 cells assessed as cell growth at 10^-4 M after 48 hrs by sulforhodamine B assay; conditions: K562, 48 h, read-out: Activity
[6] = test system: SNB-19; experiment: Growth inhibition of human SNB19 cells assessed as cell growth at 10^-5 M after 48 hrs by sulforhodamine B assay; conditions: SNB-19, 48 h, read-out: Activity
[7] = test system: KM12; experiment: Growth inhibition of human KM12 cells assessed as cell growth at 10^-5 M after 48 hrs by sulforhodamine B assay; conditions: KM12, 48 h, read-out: Activity
[8] = test system: HCT-116; experiment: Growth inhibition of human HCT116 cells assessed as cell growth at 10^-5 M after 48 hrs by sulforhodamine B assay; conditions: HCT-116, 48 h, read-out: Activity; outline: as §2
[9] = test system: HOP-62; experiment: Growth inhibition of human HOP62 cells assessed as cell growth at 10^-5 M after 48 hrs by sulforhodamine B assay; conditions: HOP-62, 48 h, read-out: Activity; outline: as §2
[10] = Growth inhibition of human EKVX cells assessed as cell growth at 10^-5 M after 48 hrs by sulforhodamine B assay; conditions: read-out: Activity; outline: as §2
[11] = test system: BT-549; experiment: Growth inhibition of human BT549 cells assessed as cell growth at 10^-6 M after 48 hrs by sulforhodamine B assay; conditions: BT-549, 48 h, read-out: Activity; outline: as §1
[12] = Growth inhibition of human NCI-ADR-RES cells assessed as cell growth at 10^-6 M after 48 hrs by sulforhodamine B assay; conditions: read-out: Activity
[13] = test system: RPMI-8226; experiment: Growth inhibition of human RPMI8226 cells assessed as cell growth at 10^-6 M after 48 hrs by sulforhodamine B assay; conditions: RPMI-8226, 48 h, read-out: Activity
[14] = test system: HL-60(TB); experiment: Growth inhibition of human HL-60(TB) cells assessed as cell growth at 10^-6 M after 48 hrs by sulforhodamine B assay; conditions: HL-60, 48 h, read-out: Activity
Outline: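 HL-60(TB) suspension cells were treated 48 h at 37 °C within the five-dose series (0.01–100 µM), fixed with 16% final TCA and SRB-stained, read at 515 nm. Percentage growth at each concentration = (Ti−Tz)/(C−Tz)×100, or (Ti−Tz)/Tz×100 when Ti<Tz, with time-zero (Tz) and untreated control (C) plates.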

[15] = test system: MCF7; experiment: Growth inhibition of human MCF7 cells assessed as cell growth at 10^-7 M after 48 hrs by sulforhodamine B assay; conditions: MCF7, 48 h, read-out: Activity
[16] = test system: UO-31; experiment: Growth inhibition of human UO31 cells assessed as cell growth at 10^-7 M after 48 hrs by sulforhodamine B assay; conditions: UO-31, 48 h, read-out: Activity
[17] = test system: Malme-3M; experiment: Growth inhibition of human MALME-3M cells assessed as cell growth at 10^-7 M after 48 hrs by sulforhodamine B assay; conditions: read-out: Activity
[18] = test system: UO-31; experiment: Growth inhibition of human UO31 cells assessed as cell growth at 10^-8 M after 48 hrs by sulforhodamine B assay; conditions: UO-31, 48 h, read-out: Activity
[19] = test system: ACHN; experiment: Growth inhibition of human ACHN cells assessed as cell growth at 10^-8 M after 48 hrs by sulforhodamine B assay; conditions: read-out: Activity; outline: as §1
[20] = test system: KM12; experiment: Growth inhibition of human KM12 cells assessed as cell growth at 10^-8 M after 48 hrs by sulforhodamine B assay; conditions: KM12, 48 h, read-out: Activity
[21] = test system: NCI-H460; experiment: Growth inhibition of human NCI-H460 cells assessed as cell growth at 10^-8 M after 48 hrs by sulforhodamine B assay; conditions: NCI-H460, 48 h, read-out: Activity
[22] = test system: NCI-H226; experiment: Growth inhibition of human NCI-H226 cells assessed as cell growth at 10^-8 M after 48 hrs by sulforhodamine B assay; conditions: NCI-H226, 48 h, read-out: Activity
[23] = test system: DU-145; experiment: Growth inhibition of human DU145 cells after 48 hrs by sulforhodamine B assay; conditions: DU-145, 48 h; for CC50: read-out: LC50 (the source's name)
Outline: (§3)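 Adherent cells in RPMI 1640 with 5% FBS and 2 mM L-glutamine were plated at 5000–40,000 cells/well and grown 24 h. Five concentrations (0.01–100 µM, DMSO stock) were added for 48 h at 37 °C. Cells were fixed with cold TCA (10% final) and stained with SRB, read at 515 nm. GI50 came from log concentration–growth curves against time-zero and control plates.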

[24] = test system: UO-31; experiment: Growth inhibition of human UO31 cells after 48 hrs by sulforhodamine B assay; conditions: UO-31, 48 h; for CC50: read-out: LC50 (the source's name)
Outline: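 NCI-60 screen. Cells grown in RPMI 1640 with 5% FBS and 2 mM L-glutamine, plated at 5000–40,000 cells/well and preincubated 24 h at 37 °C, 5% CO2. A time-zero plate is TCA-fixed at drug addition. DMSO stocks diluted in medium; five concentrations (0.01, 0.1, 1, 10, 100 µM). Exposure 48 h, then cold TCA fixation and 0.4% SRB staining, absorbance at 515 nm. GI50 is taken from the growth-percentage curve relative to time zero and control.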

[25] = test system: 786-0; experiment: Growth inhibition of human 786-0 cells after 48 hrs by sulforhodamine B assay; conditions: 786-0, 48 h, read-out: LC50 (the source's name); outline: as §3
[26] = test system: HOP-92; experiment: Growth inhibition of human HOP92 cells after 48 hrs by sulforhodamine B assay; conditions: HOP-92, 48 h; for CC50: read-out: LC50 (the source's name); outline: as §3

Structure (SMILES) | growth at 100 µM [1] | growth at 100 µM [2] | growth at 100 µM [3] | growth at 100 µM [4] | growth at 100 µM [5] | growth at 10 µM [6] | growth at 10 µM [7] | growth at 10 µM [8] | growth at 10 µM [9] | growth at 10 µM [10] | growth at 1 µM [11] | growth at 1 µM [12] | growth at 1 µM [13] | growth at 1 µM [14] | growth at 0.1 µM [15] | growth at 0.1 µM [16] | growth at 0.1 µM [17] | growth at 0.01 µM [18] | growth at 0.01 µM [19] | growth at 0.01 µM [20] | other results
O=S(=O)(Nc1ccc(Cl)cc1)c1ccc2nc(-c3ccccc3)c(-c3ccccc3)nc2c1 | 65% | 42% | 76% | 52% | 58% | 17% | 5% | 1% | 13% | -7% | 78% | 89% | 68% | 89% | 95% | 89% | 99% | 87% | 102% | 103% | growth at 0.01 µM [21]: 101%; growth at 0.01 µM [22]: 91%; TGI [23]: > 100 µM; CC50 [23]: > 100 µM; TGI [24]: > 100 µM; CC50 [24]: > 100 µM; CC50 [25]: > 100 µM; GI50 [26]: 2.03 µM; CC50 [26]: > 100 µM
O=S(=O)(Nc1ccccn1)c1ccc2nc(-c3ccccc3)c(-c3ccccc3)nc2c1 | 59% | 23% | 76% | 39% | 48% | 17% | 6% | 1% | 16% | -2% | 71% | 84% | 55% | 74% | 96% | 88% | 107% | 88% | 99% | 91% | growth at 0.01 µM [21]: 104%; growth at 0.01 µM [22]: 100%; TGI [23]: > 100 µM; CC50 [23]: > 100 µM; CC50 [24]: > 100 µM; CC50 [25]: > 100 µM; GI50 [26]: 1.94 µM; CC50 [26]: > 100 µM
